# Measured values collected from several papers.
# Each line is one published result; the experiments were not run side by side.
# Organism: Mycobacterium tuberculosis
# Observed: microbial growth
SMILES,assay,test system,setting,MIC
Cc1ccc(CCNc2cc(-c3nccs3)nc3nncn23)cc1,,H37RV,5 days,32 µM
CO[C@H]1/C=C/O[C@@]2(C)Oc3c(C)c(O)c4c(O)c(c(/C=N/N5CCN(C)CC5)c(O)c4c3C2=O)NC(=O)/C(C)=C\C=C\[C@H](C)[C@H](O)[C@@H](C)[C@@H](O)[C@@H](C)[C@H](OC(C)=O)[C@@H]1C,,H37RV,,0.06 µg/mL
CCc1cc(=O)c2c(OCC(O)CNC(C)C)c3ccoc3c(OC)c2o1 (stereo not drawn),resazurin,,21 days,16 µg/mL
CC(CNc1cc(-c2ccccn2)nc2nncn12)c1ccccc1 (stereo not drawn),,H37RV,5 days,> 100 µM
CCc1cc(=O)c2c(OCC(O)CN(CC)CC)c3ccoc3c(OC)c2o1 (stereo not drawn),resazurin,H37RV,21 days,128 µg/mL
FC(F)(F)c1ccc(CCNc2cc(-c3ccccn3)nc3nncn23)cc1,,H37RV,,0.53 µM
CO[C@H]1/C=C/O[C@@]2(C)Oc3c(C)c(O)c4c(O)c(c(/C=N/N5CCN(C)CC5)c(O)c4c3C2=O)NC(=O)/C(C)=C\C=C\[C@H](C)[C@H](O)[C@@H](C)[C@@H](O)[C@@H](C)[C@H](OC(C)=O)[C@@H]1C,resazurin,H37RV,7 days,0.1 µg/mL
NNC(=O)c1ccncc1,,H37RV,,0.62 µM
O=c1[nH]c2nc(-c3ccccc3)sc2c(=O)n1O,,,,12.8 µM
NNC(=O)c1ccncc1,,H37RA,,0.34 µM
Cc1ccc(CCNc2cc(-c3ccc(C)o3)nc3nncn23)cc1,,H37RV,,0.36 µM
O=c1[nH]c2ncsc2c(=O)n1O,,,,27.4 µM
CCc1cc(=O)c2c(O)c3ccoc3c(OC)c2o1,resazurin,H37RV,21 days,512 µg/mL
CC[C@@H](CO)NCCN[C@@H](CC)CO,resazurin,H37RV,5 days,1 µg/mL
[H]/N=C(/N)N[C@H]1[C@H](O)[C@@H](O)[C@H](O[C@@H]2O[C@@H](C)[C@](O)(C=O)[C@H]2O[C@@H]2O[C@@H](CO)[C@H](O)[C@@H](O)[C@@H]2NC)[C@@H](N/C(N)=N\[H])[C@@H]1O,resazurin,H37RV,,0.43 µM
COc1ccc(-c2oc3ccc(O)c(CN4CCCCC4)c3c2C(=O)NCc2cn(C[C@H]3O[C@H](O[C@H]4O[C@H](CO)[C@@H](O)[C@H](O)[C@H]4O)[C@H](O)[C@@H](O)[C@@H]3O)nn2)cc1,,CDC1551,,0.7 µM
CCCc1ccc(CNc2cc(-c3ccccn3)nc3nncn23)cc1,,H37RV,5 days,> 100 µM
[H]/N=C(/N)N[C@H]1[C@H](O)[C@@H](O)[C@H](O[C@@H]2O[C@@H](C)[C@](O)(C=O)[C@H]2O[C@@H]2O[C@@H](CO)[C@H](O)[C@@H](O)[C@@H]2NC)[C@@H](N/C(N)=N\[H])[C@@H]1O,resazurin,,21 days,64 µg/mL
FC(F)(F)c1ccc(CCNc2cc(-c3ccccn3)nc3nnc(C4CC4)n23)cc1,,H37RV,5 days,17 to 50 µM
NC(=S)NN=Cc1ccc(OC(=O)CN2C(=O)CSC2=O)cc1,resazurin,H37RV,,2.84 µM
CCCCCc1ccc(Nc2cc(-c3ccccn3)nc3nncn23)cc1,,H37RV,,> 100 µM
CC[C@@H](CO)NCCN[C@@H](CC)CO,resazurin,H37RV,21 days,0.25 µg/mL
Clc1ccc(CCNc2cc(C3CCCO3)nc3nncn23)cc1 (stereo not drawn),,H37RV,,73 µM
NNC(=O)c1ccncc1,resazurin,,21 days,0.5 µg/mL
